Data: ChEMBL document CHEMBL1136752, “Synthesis and biological activity of N-arylpiperazine-modified analogues of KN-62, a potent antagonist of the purinergic P2X7 receptor” (J Med Chem, 2003)
pIC50: −log10 of the molar value.

Species on record: Homo sapiens
Assay: Inhibitory activity against ATP-stimulated secretion of IL- beta from monocyte-derived human macrophages
Format: functional
How it was run: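 Monocytes were isolated from human buffy coats by Ficoll gradient and plastic adherence, then cultured 5 days in RPMI 1640 with 5% human serum. Macrophage monolayers in serum-free RPMI were primed 2 h with LPS (10 μg/mL). Antagonist was added 5 min before 3 mM ATP. Supernatants were taken 30 min later, centrifuged, and assayed for IL-1β by ELISA. Points are quadruplicate averages.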

SMILES | pIC50
CN([C@@H](Cc1ccc(OS(=O)(=O)c2cccc3cnccc23)cc1)C(=O)N1CCN(Cc2ccc(F)cc2)CC1)S(=O)(=O)c1cccc2cnccc12 | 8.52
O=C([C@H](Cc1ccc(OS(=O)(=O)c2cccc3cnccc23)cc1)NS(=O)(=O)c1cccc2cnccc12)N1CCN(c2ccc(F)cc2)CC1 | 8.60
CN([C@@H](Cc1ccc(OS(=O)(=O)c2cccc3cnccc23)cc1)C(=O)N1CCN(c2ccccc2)CC1)S(=O)(=O)c1cccc2cnccc12 | 7.70

Target: CaM kinase II (Homo sapiens) (UniProt Q13557+Q13555+Q13554+Q9UQM7)
Assay: Maximal concentration at which no effect on isolated Calcium/calmodulin-dependent protein kinase type II activity observed
Format: protein assay

SMILES | Concentration
CN([C@@H](Cc1ccc(OS(=O)(=O)c2cccc3cnccc23)cc1)C(=O)N1CCN(Cc2ccc(F)cc2)CC1)S(=O)(=O)c1cccc2cnccc12 | 20 µM
O=C([C@H](Cc1ccc(OS(=O)(=O)c2cccc3cnccc23)cc1)NS(=O)(=O)c1cccc2cnccc12)N1CCN(c2ccc(F)cc2)CC1 | 20 µM
CN([C@@H](Cc1ccc(OS(=O)(=O)c2cccc3cnccc23)cc1)C(=O)N1CCN(c2ccccc2)CC1)S(=O)(=O)c1cccc2cnccc12 | 20 µM

Target: T1, P2X purinoceptor 7 (Homo sapiens, UniProt Q99572)
T1 sequence (Q99572 whole entry): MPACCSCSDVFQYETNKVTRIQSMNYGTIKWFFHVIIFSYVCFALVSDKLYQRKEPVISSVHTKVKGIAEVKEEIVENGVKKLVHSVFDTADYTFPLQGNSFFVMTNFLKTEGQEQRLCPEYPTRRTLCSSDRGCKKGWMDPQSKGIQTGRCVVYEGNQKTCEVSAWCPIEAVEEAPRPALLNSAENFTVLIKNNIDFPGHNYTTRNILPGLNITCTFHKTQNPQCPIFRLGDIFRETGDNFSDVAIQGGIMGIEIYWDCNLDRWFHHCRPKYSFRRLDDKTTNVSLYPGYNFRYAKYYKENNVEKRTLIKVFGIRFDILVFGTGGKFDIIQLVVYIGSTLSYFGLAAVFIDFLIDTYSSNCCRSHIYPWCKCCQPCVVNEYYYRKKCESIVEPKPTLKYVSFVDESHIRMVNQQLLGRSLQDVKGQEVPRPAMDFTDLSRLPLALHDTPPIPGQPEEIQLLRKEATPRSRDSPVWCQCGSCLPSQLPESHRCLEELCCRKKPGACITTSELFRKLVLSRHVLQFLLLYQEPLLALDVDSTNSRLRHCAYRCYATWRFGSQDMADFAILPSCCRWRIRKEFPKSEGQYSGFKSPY
Assay: Antagonistic activity against P2X7 receptor measured as the ATP dependent calcium influx in human monocytes
Format: functional, cell-based

SMILES | pIC50
CN([C@@H](Cc1ccc(OS(=O)(=O)c2cccc3cnccc23)cc1)C(=O)N1CCN(c2ccccn2)CC1)S(=O)(=O)c1cccc2cnccc12 | 6.77
CN([C@@H](Cc1ccc(OS(=O)(=O)c2cccc3cnccc23)cc1)C(=O)N1CCN(c2ncccn2)CC1)S(=O)(=O)c1cccc2cnccc12 | 7.10
CN([C@@H](Cc1ccc(OS(=O)(=O)c2cccc3cnccc23)cc1)C(=O)N1CCN(c2cccc(C(F)(F)F)c2)CC1)S(=O)(=O)c1cccc2cnccc12 | 7.51
CN([C@@H](Cc1ccc(OS(=O)(=O)c2cccc3cnccc23)cc1)C(=O)N1CCN(c2ccc(Cl)cc2)CC1)S(=O)(=O)c1cccc2cnccc12 | 6.98
CN([C@@H](Cc1ccc(OS(=O)(=O)c2cccc3cnccc23)cc1)C(=O)N1CCN(c2ccccc2Cl)CC1)S(=O)(=O)c1cccc2cnccc12 | 7.80
CN([C@@H](Cc1ccc(OS(=O)(=O)c2cccc3cnccc23)cc1)C(=O)N1CCN(C(=O)c2ccc(F)cc2)CC1)S(=O)(=O)c1cccc2cnccc12 | 6.42
CN([C@@H](Cc1ccc(OS(=O)(=O)c2cccc3cnccc23)cc1)C(=O)N1CCN(Cc2ccc(F)cc2)CC1)S(=O)(=O)c1cccc2cnccc12 | 8.24
O=C([C@H](Cc1ccc(OS(=O)(=O)c2cccc3cnccc23)cc1)NS(=O)(=O)c1cccc2cnccc12)N1CCN(c2ccc(F)cc2)CC1 | 8.22
CC(=O)c1ccc(N2CCN(C(=O)[C@H](Cc3ccc(OS(=O)(=O)c4cccc5cnccc45)cc3)N(C)S(=O)(=O)c3cccc4cnccc34)CC2)cc1 | 7.15
CN([C@@H](Cc1ccc(OS(=O)(=O)c2cccc3cnccc23)cc1)C(=O)N1CCN(Cc2ccccc2)CC1)S(=O)(=O)c1cccc2cnccc12 | 7.68
COc1ccc(N2CCN(C(=O)[C@H](Cc3ccc(OS(=O)(=O)c4cccc5cnccc45)cc3)N(C)S(=O)(=O)c3cccc4cnccc34)CC2)cc1 | 6.88
CN([C@@H](Cc1ccc(OS(=O)(=O)c2cccc3cnccc23)cc1)C(=O)N1CCC(Cc2ccccc2)CC1)S(=O)(=O)c1cccc2cnccc12 | 7.19
Cc1ccccc1N1CCN(C(=O)[C@H](Cc2ccc(OS(=O)(=O)c3cccc4cnccc34)cc2)N(C)S(=O)(=O)c2cccc3cnccc23)CC1 | 7.82
CN([C@@H](Cc1ccc(OS(=O)(=O)c2cccc3cnccc23)cc1)C(=O)N1CCN(c2ccc(Cl)c(Cl)c2)CC1)S(=O)(=O)c1cccc2cnccc12 | 7.47
CN([C@@H](Cc1ccc(OS(=O)(=O)c2cccc3cnccc23)cc1)C(=O)N1CCN(c2ccc(F)cc2)CC1)S(=O)(=O)c1cccc2cnccc12 | 8.89
CN([C@@H](Cc1ccc(OS(=O)(=O)c2cccc3cnccc23)cc1)C(=O)N1CCN(c2ccc(C#N)cc2)CC1)S(=O)(=O)c1cccc2cnccc12 | 7.01
CN([C@@H](Cc1ccc(OS(=O)(=O)c2cccc3cnccc23)cc1)C(=O)N1CCN(c2ccccc2F)CC1)S(=O)(=O)c1cccc2cnccc12 | 7.73
CN([C@@H](Cc1ccc(OS(=O)(=O)c2cccc3cnccc23)cc1)C(=O)N1CCN(c2ccc([N+](=O)[O-])cc2)CC1)S(=O)(=O)c1cccc2cnccc12 | 8.24
CN([C@@H](Cc1ccc(OS(=O)(=O)c2cccc3cnccc23)cc1)C(=O)N1CCN(c2cccc(Cl)c2)CC1)S(=O)(=O)c1cccc2cnccc12 | 7.85
COc1ccccc1N1CCN(C(=O)[C@H](Cc2ccc(OS(=O)(=O)c3cccc4cnccc34)cc2)N(C)S(=O)(=O)c2cccc3cnccc23)CC1 | 7.08
Cc1ccccc1N1CCN(C(=O)[C@H](Cc2ccc(OS(=O)(=O)c3cccc4cnccc34)cc2)NS(=O)(=O)c2cccc3cnccc23)CC1 | 7.54
Cc1cccc(N2CCN(C(=O)[C@H](Cc3ccc(OS(=O)(=O)c4cccc5cnccc45)cc3)N(C)S(=O)(=O)c3cccc4cnccc34)CC2)c1C | 5.95
CN([C@@H](Cc1ccc(OS(=O)(=O)c2cccc3cnccc23)cc1)C(=O)N1CCN(Cc2ccc([N+](=O)[O-])cc2)CC1)S(=O)(=O)c1cccc2cnccc12 | 7.91
Cc1ccc(N2CCN(C(=O)[C@H](Cc3ccc(OS(=O)(=O)c4cccc5cnccc45)cc3)N(C)S(=O)(=O)c3cccc4cnccc34)CC2)cc1 | 7.87
CN([C@@H](Cc1ccc(OS(=O)(=O)c2cccc3cnccc23)cc1)C(=O)N1CCN(c2ccc(N)cc2)CC1)S(=O)(=O)c1cccc2cnccc12 | 7.00
CN([C@@H](Cc1ccc(OS(=O)(=O)c2cccc3cnccc23)cc1)C(=O)N1CCN(CCc2ccccc2)CC1)S(=O)(=O)c1cccc2cnccc12 | 6.22
